From PubChem BioAssay
Most compounds without a hit are left out; they make up all but 1.7% or so of the library.
Rpn11 inh: Rpn11 (PSMD14) deubiquitinase inhibitors, primary screen, biochemical, fluorescence polarization, uHTS; 0.59% of 360,000 active; 26S proteasome non-ATPase regulatory subunit 14 (Homo sapiens), O00487; human 26S proteasome, Ub4-pepOG fluorescence polarization; 20S core pre-blocked with epoxomicin; calls only at 20 µM; AID 588493, 2011;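 active = inhibition at 20 µM, scaled to each plate's controls, above about 33%, limit read from the data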
IDE inh: human IDE inhibitors in live cells, primary screen, fluorescence polarization, HEK cells, FAbetaB substrate; inhibition, % at 5.59 µM; 0.41% of 320,000 active; AID 434962, 2010; Insulin-degrading enzyme (Homo sapiens), P14735; FAbetaB cleavage;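 active = percent inhibition above the average of all tested compounds plus 3 SD, set per screening campaign, cut at about 16% in these data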;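 note: IDE supplied by intact live HEK cells; FP after avidin binding of uncleaved biotin substrate so inhibition keeps polarization high; 0% = DMSO wells and 100% = 60 µM reference IDE inhibitor Ii1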
HNF4A DNA FP: change in binding of human HNF4A to DNA, primary screen, biochemical, fluorescence polarization, FITC-DNA | activity change, % at 10 µM | 0.3% of 360,000 active | Hepatocyte nuclear factor 4-alpha (Homo sapiens), P41235 | AID 1224865, 2016 | 1 h; in the data active = activity change above about 30%, passing the limit was not always enough
CSN deneddyl inh: inhibitors of CSN-mediated cullin deneddylation, primary screen, biochemical, fluorescence polarization, uHTS; Purified CSN, SCF-Nedd8-OG deneddylation; AID 651999, 2013; 0.38% of 360,000 active; inhibition, % at 12.5 µM;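 active = pattern-corrected inhibition above about 35%, with an unprinted fluorescence ratio check between 0.5 and 1.5, limit read from the data, passing the limit was not always enough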;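 note: 0% = enzyme with substrate and 100% = substrate without enzyme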
Target sequence (Q92905 whole entry, looked up, one chain of several): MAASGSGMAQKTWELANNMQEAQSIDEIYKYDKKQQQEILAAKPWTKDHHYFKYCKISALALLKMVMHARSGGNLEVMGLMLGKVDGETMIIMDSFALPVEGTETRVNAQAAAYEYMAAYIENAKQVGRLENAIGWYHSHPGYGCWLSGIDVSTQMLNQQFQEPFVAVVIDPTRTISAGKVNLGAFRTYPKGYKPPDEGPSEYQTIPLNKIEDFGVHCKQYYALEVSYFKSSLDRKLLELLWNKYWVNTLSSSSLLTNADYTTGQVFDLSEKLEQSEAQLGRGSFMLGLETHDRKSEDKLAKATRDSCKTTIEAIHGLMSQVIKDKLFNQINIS
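Material: purified human Csn5 enzyme expressed in HEK293T cells / Medium: Tris buffer pH 7.5, NaCl, DTT, Tween-20, trehalose, ovalbumin / Compound dosing: 12.5 µM single point / Schedule: 90 min incubation of compound, enzyme and substrate at room temperature / Signal: fluorescence polarization of the substrate / Control set: no-enzyme wells high, enzyme-with-substrate wells low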
TPT1 inhibitor: Candida albicans TPT1 enzyme inhibitors, primary screen, biochemical, fluorescence polarization; tRNA 2'-phosphotransferase TPT1 (Candida albicans SC5314); recombinant caTPT1, FP RNA substrate dephosphorylation; inhibition, % at 5 µM; 0.81% of 300,000 active; AID 1962, 2009;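 active = inhibition above the mean of all tested compounds plus 3 SD, set per screening campaign, cut at about 24% in these data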;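 note: plate controls were DMSO alone for no effect and ferristatin control at 100 nM for full effect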
IDE act: human IDE activators in live cells, primary screen, fluorescence polarization, HEK cells, FAbeta-B substrate. Insulin-degrading enzyme (Homo sapiens), P14735. FAbeta-B cleavage; 0% vehicle, 100% cell-free pure enzyme wells. activation, % at 5.96 µM. 0.073% of 340,000 active. AID 493087, 2011;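 active = activation above the mean of all tested compounds plus 3 SD, set per screening campaign, cut at about 17% in these data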
IDE cell inh cf: human IDE inhibitors in live cells, confirmation, fluorescence polarization, HEK cells, FAbetaB substrate. FAbetaB cleavage. inhibition, % at 5.59 µM. shares compounds with IDE inh. 51% of 1,200 active;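 active = mean inhibition across triplicate wells above the cutoff set by the earlier primary insulin-degrading enzyme screen, cut at about 16% in these data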;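 note: 0% = DMSO wells and 100% = 60 µM reference IDE inhibitor Ii1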
HEK cytotox: cytotoxicity in HEK cells, cytotoxicity control for IDE inhibitor project, cell-based, luminescence; shares compounds with IDE inh; HEK293 cytotoxicity, ATP luminescence; inhibition, % at 5.59 µM; 28% of 1,200 active; in the data active = inhibition above about 22%;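 note: 0% = vehicle wells and 100% = reference cytotoxic drug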
* hit, by the source's call; i = inactive; · = no result shown.

SMILES	Rpn11 inh	IDE inh	HNF4A DNA FP	CSN deneddyl inh	TPT1 inhibitor	IDE act	IDE cell inh cf	HEK cytotox
Cc1ccc2nc(-c3ccc(SCC(=O)N4CCc5ccccc54)nc3)[nH]c2c1	i	26*	8	0	-1	-24	10	13
CCSc1nc(N)c(C#N)c(-c2ccco2)c1C#N	i	5	-1	-1	-2	3	·	·
CC(=O)c1ccc(N2CCN(CC(=O)Nc3ccc(N4CCOCC4)cc3)CC2)cc1	·	4	·	·	6	·	·	·
CC1CCCCN1c1cc(C#N)c(C#N)cc1[N+](=O)[O-] (configuration not stated)	i	-1	-1	-1	-5	5	·	·
CCc1ccc(OCC(=O)O/N=C(\N)c2cccnc2)cc1	i	17*	-3	7	-3	·	3	11
CCOC(=O)c1c(C)n(-c2ccc(C)cc2)c2ccc(OCC(O)CNCC3CCCO3)cc12 (configuration not stated)	i	17*	7	5	-4	-10	7	13
O=S(=O)(NC1=NCCC1)c1cccc(NC(=S)NCCc2ccccc2)c1	i	22*	-2	-1	-2	-4	11	6
Cc1ccccc1N(CC(=O)Nc1ccccc1C(=O)O)S(C)(=O)=O	i	23*	-6	1	2	-34	14	6
CNS(=O)(=O)c1cccc(C(=O)OCC(=O)c2cc3ccccc3o2)c1	i	6	7	7	2	-3	·	·
CCn1c(-c2ccc(-c3ccccc3)cc2)c[nH]c1=S	i	16*	3	-5	6	-7	-3	18
COc1ccc(Oc2nc(C)cc(C)c2S(=O)(=O)c2ccc(C)cc2)cc1	i	8	-7	-3	2	-2	·	·
O=C(N/N=C/c1cccc(O)c1)c1ccc(COc2ccc3c(c2)CCC3)o1	i	18*	0	1	-7	-3	3	8
CCOC(=O)c1c(C)[nH]c(C(=O)Cn2nnc(-c3ccccc3Cl)n2)c1C	i	19*	-2	0	-4	-19	4	15
Cc1ccc(OCCSc2nnc(-c3cccs3)n2C)cc1	i	20*	-2	1	-2	-20	8	6
Cn1c(N)c(C(=O)COC(=O)CSc2ccc3ccccc3c2)c(=O)n(C)c1=O	i	18*	1	-2	2	-4	6	7
Cn1c(=O)oc2cc(S(=O)(=O)N3CCCc4ccccc43)ccc21	i	3	3	3	-4	-5	·	·
COc1cc(-c2cc(=O)c3ccccc3o2)ccc1O	i	25*	4	-1	-2	-21	24*	17
Cc1ccc(N(CC(=O)NCc2ccco2)S(=O)(=O)c2ccccc2)cc1	i	4	-5	-1	-2	2	·	·
CCN(CCNC(=O)C1CCC(=O)N1Cc1ccc(C)cc1)c1ccccc1 (configuration not stated)	i	0	3	2	-2	1	·	·
Cc1ccc(S(=O)(=O)N2CCOCC2)cc1NC(=O)COC(=O)CNC(=O)c1ccc(Oc2ccccc2)cc1	i	17*	-2	-8	-6	-12	6	13
CC(=O)Oc1ccc(/C=C2/SC(=S)N(Cc3ccccc3)C2=O)cc1	i	16*	50*	13	10	-29	78*	12
O=C(O)CC12CC3CC(C1)CC(n1ncc(NCc4ccc(F)cc4Cl)c(Cl)c1=O)(C3)C2	i	28*	3	1	3	-15	21*	5
CCOCCCNC(=O)C(NC(=O)c1ccc(NC(C)=O)cc1)c1ccc(Cl)cc1 (configuration not stated)	i	1	1	-4	-2	-4	·	·
CCCCNC(=S)Nc1cccc(S(=O)(=O)NC2=NCCC2)c1	i	7	-1	16	0	5	·	·
CCSc1ccccc1C(=O)Nc1cc(OC)c(OC)c(OC)c1	i	18*	3	2	-1	-9	10	9
SMILES	Rpn11 inh	IDE inh	HNF4A DNA FP	CSN deneddyl inh	TPT1 inhibitor	IDE act	IDE cell inh cf	HEK cytotox
Cc1cc2nc(-c3ccc(SCc4ccc(C#N)cc4)nc3)[nH]c2cc1C	i	17*	-2	7	-3	-10	4	20
O=C(Nc1ccccc1Cl)N1CCCN(c2nc(-c3ccccc3)ns2)CC1	i	21*	-1	2	0	-15	8	31*
COc1ccc(C(=O)c2c[nH]c(C(=O)NCc3ccco3)c2)cc1	i	-2	0	7	-2	4	·	·
NC(=O)CC(NC(=O)Cc1ccc(Br)cc1)c1ccc(NC2CCCCCCC2)c([N+](=O)[O-])c1 (configuration not stated)	·	·	44	28	·	2	·	·
C[C@]12c3[nH]c4ccc(Cl)cc4c3CCN1C(=O)[C@@H](CC(=O)NCC13CC4CC(CC(C4)C1)C3)C[C@@H]2C(=O)N1CCCCC1	i	·	2	8	·	1	·	·
C=CCn1c(-c2ccccc2)c[nH]c1=S	i	0	1	-2	-3	-1	·	·
COc1ccc(C(=O)N/C(=C/c2cccs2)C(=O)NN)cc1OC	i	22*	-2	-2	-4	-22	-2	11
Cc1ccc2nc(/C(C#N)=C\c3cc(O)ccc3[N+](=O)[O-])[nH]c2c1	i	0	-6	-10	10	6	·	·
Cc1c(Cl)cccc1NC(=O)N1CCCN(c2nc(-c3ccccc3)ns2)CC1	i	17*	0	-1	1	-12	2	51*
C/C(=N/NS(=O)(=O)c1ccc(C)cc1C)c1ccc2c(c1)OCO2	i	-3	1	0	-1	0	·	·
O=C(CCCN1C(=O)/C(=C/c2ccccc2Cl)SC1=S)NNC(=O)c1ccncc1	i	4	1	-1	-2	3	·	·
